Experimental data published in ChEMBL document CHEMBL4177755, “Combating Drug-Resistant Fungi with Novel Imperfectly Amphipathic Palindromic Peptides” (J Med Chem, 2018).
Activity calls are given as the source filed them. The rule behind the calls is not given here.

Legend:
[1] = system: Lipid bilayer; test: Binding affinity to phosphatidylglycerol/cardiolipin/phosphatidylethanolamine large unilamellar vesicle assessed as induction of calcein leakage at 2 to 32 uM after 15 mins by spectrofluorophotometric method
Method in brief: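 Large unilamellar vesicles were made from PG/CL/PE (2:1:7), PC/PE/PI/ergosterol (5:4:1:2) or PC/cholesterol (10:1), loaded with 70 mM calcein in Tris/NaCl/EDTA buffer at pH 7.4, frozen and thawed 20 times, and extruded through 100 nm filters. Free dye was removed by gel filtration, and peptide-induced calcein release was measured.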

[2] = system: Escherichia coli; test: Disruption of cytoplasmic membrane electrical potential in Escherichia coli ATCC 25922 at MBC after 800 secs by DiSC3-5 dye-based fluorescence spectrophotometric method; format: functional, organism-based
[3] = system: Escherichia coli; test: Antibacterial activity against Escherichia coli ATCC 25922 after 18 hrs in presence of 12.5% human heat-inactivated serum by broth dilution method; format: functional; conditions: ATCC 25922, 18 h
[4] = system: Escherichia coli; test: Antibacterial activity against Escherichia coli ATCC 25922 after 18 hrs in presence of 25% human heat-inactivated serum by broth dilution method; format: functional; conditions: ATCC 25922, 18 h
[5] = system: Escherichia coli; test: Bactericidal activity against Escherichia coli ATCC 25922 at MBC after 5 hrs by time-kill assay; format: functional
Method in brief: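 Time-kill: E. coli ATCC 25922 or C. albicans cgmcc 2.2086 was exposed to peptide at 1× MBC/MFC. At intervals, aliquots were diluted and spread on MHA (bacteria, counted after 24 h at 37 °C) or YPDA (yeast, counted after 48 h at 28 °C). Values are means of three independent assays.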

[6] = system: Candida albicans; test: Fungicidal activity against fluconazole-resistant Candida albicans 56452 at 0.5 times MFC after 30 passages; format: functional, organism-based
Method in brief: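 Resistance induction. C. albicans cultures were serially passaged by 100-fold dilution every 24 h in 2 mL RPMI 1640 containing sub-MFC peptide, and the MFC was retested at each passage. A control was passaged in RPMI 1640 alone.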

[7] = system: Escherichia coli; test: Induction of cell wall permeabilization in Escherichia coli ATCC 25922 assessed as increase in NPN uptake at 2 uM by fluorescence spectrophotometric method relative to control; format: functional
Method in brief: (§1)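 Log-phase E. coli ATCC 25922 or C. albicans cgmcc 2.2086 at OD600 0.2 in 5 mM HEPES pH 7.4 with 5 mM glucose was preloaded 30 min with 10 μM NPN, then peptide was added. Fluorescence (ex 350, em 420 nm) was followed until it plateaued and converted to % uptake against a 100% reference. Run in triplicate.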

[8] = system: Candida albicans; test: Induction of cell wall permeabilization in Candida albicans cgmcc 2.2086 assessed as increase in NPN uptake at 2 uM by fluorescence spectrophotometric method relative to control; format: functional; method in brief: as §1
[9] = system: Lipid bilayer; test: Binding affinity to phosphatidylglycerol/cardiolipin/phosphatidylethanolamine large unilamellar vesicle assessed as induction of calcein leakage after 15 mins by spectrofluorophotometric method
Method in brief: (§2)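 Compositions were PG/CL/PE 2:1:7 w/w/w (E. coli membrane mimic; lines 4,5) and PC/PE/PI/ergosterol 5:4:1:2 w/w/w/w (fungal membrane mimic; lines 2,3). Lipids underwent 20 freeze–thaw cycles and were extruded through 100 nm filters; free calcein was removed by gel filtration.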

[10] = system: Lipid bilayer; test: Binding affinity to phosphatidylglycerol/cardiolipin/phosphatidylethanolamine large unilamellar vesicle assessed as induction of calcein leakage at 32 uM after 15 mins by spectrofluorophotometric method relative to control; method in brief: as §2
[11] = system: Escherichia coli; test: Induction of membrane damage in Escherichia coli ATCC 25922 assessed as appearance of roughened and broken membrane at MBC after 1 hr by scanning electron microscopy; format: functional, organism-based
Method in brief: (§3)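 E. coli ATCC 25922 was treated at 1× MBC and C. albicans cgmcc 2.2086 at 1× MFC, each for 1 h. Untreated control cells were processed in parallel without peptide. Surface morphology was imaged by AFM and SEM, and ultrastructure by TEM.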

[12] = system: Escherichia coli; test: Induction of membrane damage in Escherichia coli ATCC 25922 assessed as appearance of roughened and broken membrane at MBC after 1 hr by atomic force microscopy; format: functional, organism-based; method in brief: as §3
[13] = system: Candida albicans; test: Induction of membrane damage in Candida albicans cgmcc 2.2086 assessed as intracellular content leakage at MFC after 1 hr by scanning electron microscopy; format: functional, organism-based
Method in brief: (§4)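 E. coli ATCC 25922 or C. albicans cgmcc 2.2086 were treated with peptide at 1× MBC/MFC for 1 h alongside peptide-free controls, then imaged by AFM, SEM or TEM for membrane and ultrastructural changes.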

[14] = system: Candida albicans; test: Induction of membrane damage in Candida albicans cgmcc 2.2086 assessed as intracellular content leakage at MFC after 1 hr by atomic force microscopy; format: functional, organism-based; method in brief: as §4
[15] = system: Candida albicans; test: Induction of membrane damage in Candida albicans cgmcc 2.2086 assessed as intracellular content leakage at MFC after 1 hr by transmission electron microscopy; format: functional, organism-based; method in brief: as §4
[16] = system: Candida albicans; test: Induction of membrane damage in Candida albicans cgmcc 2.2086 assessed as empty regions formation of cytoplasm at MFC after 1 hr by transmission electron microscopy; format: functional, organism-based; method in brief: as §4
[17] = system: Escherichia coli; test: Induction of reactive oxygen species generation in Escherichia coli ATCC 25922 at 32 uM after 1 hr by DCFH-DA dye-based spectrofluorophotometric method relative to control; format: functional
Method in brief: (§5)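 Intracellular ROS in peptide-treated cells were compared with untreated cells; values are mean ± SEM of three independent experiments.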

[18] = system: Candida albicans; test: Induction of reactive oxygen species generation in Candida albicans cgmcc 2.2086 after 1 hr by DCFH-DA dye-based spectrofluorophotometric method; format: functional, organism-based
Method in brief: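 E. coli ATCC 25922 and C. albicans cgmcc 2.2086 cells were exposed to a range of peptide concentrations up to 32 μM. ROS levels were read by fluorescence and expressed relative to untreated cells. Values are mean ± SEM of three independent experiments.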

[19] = system: Candida albicans; test: Induction of reactive oxygen species generation in Candida albicans cgmcc 2.2086 at 32 uM after 1 hr by DCFH-DA dye-based spectrofluorophotometric method relative to control; format: functional; method in brief: as §5
[20] = system: Lipopolysaccharide (LPS); test: Displacement of BODIPY-TR-cadaverine from Escherichia coli O111:B4 LPS at 4 uM after 1 hr by spectrofluorophotometric method relative to control
Method in brief: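 Fluorescence-based displacement assay: peptide displaces BODIPY-TR-cadaverine from LPS; polymyxin B served as the LPS-binding reference.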

[21] = system: RAW264.7; test: Induction of endotoxin-neutralization in mouse RAW264.7 cells assessed as inhibition of LPS-induced nitric oxide production at 16 uM after 18 hrs by Griess assay relative to control; format: functional; conditions: RAW264.7, 18 h
Method in brief: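 RAW 264.7 cells were stimulated with 50 ng/mL LPS with or without peptide at various concentrations. TNF-α in supernatants was measured by ELISA and NO by Griess reagent. Mean ± SEM of three independent experiments, compared against LPS alone.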

[22] = system: RAW264.7; test: Immunostimulatory activity in mouse RAW264.7 cells assessed as induction of TNFalpha secretion by ELISA; format: cell-based
Method in brief: (§6)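 RAW 264.7 macrophages were exposed to peptide at various concentrations. TNF-α in culture supernatants was measured by ELISA and NO by Griess reagent. Values are means ± SEM of three independent experiments.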

[23] = system: RAW264.7; test: Immunostimulatory activity in mouse RAW264.7 cells assessed as induction of nitric oxide production by Griess assay; format: cell-based; method in brief: as §6

## CC[C@H](C)[C@H](NC(=O)CN)C(=O)NCC(=O)N[C@@H](C)C(=O)N[C@H](C(=O)N[C@@H](CC(C)C)C(=O)N[C@@H](CCCCN)C(=O)N[C@H](C(=O)N[C@@H](CC(C)C)C(=O)N[C@H](C(=O)N[C@H](C(=O)NCC(=O)N[C@@H](CC(C)C)C(=O)N1CCC[C@H]1C(=O)N[C@@H](C)C(=O)N[C@@H](CC(C)C)C(=O)N[C@H](C(=O)N[C@@H](CO)C(=O)N[C@@H](Cc1c[nH]c2ccccc12)C(=O)N[C@H](C(=O)N[C@@H](CCCCN)C(=O)N[C@@H](CCCNC(=N)N)C(=O)N[C@@H](CCCCN)C(=O)N[C@@H](CCCNC(=N)N)C(=O)N[C@@H](CCC(N)=O)C(=O)N[C@@H](CCC(N)=O)C(N)=O)[C@@H](C)CC)[C@@H](C)CC)[C@@H](C)O)[C@@H](C)O)C(C)C)C(C)C [MELITTIN]
[1]
  Activity: Active
[2]
  Activity: Active

## H-RRIRIIIRIRR-NH2
[3]
  MIC: 4 µM
[4]
  MIC: 4 µM
[5]
  Activity: >99.99%
[6]
  Activity: Active
[7]
  Activity: >70%
[8]
  Activity: 20%
[9]
  Activity: Dose-dependent effect
[10]
  Activity: 63%
[11]
  Activity: Active
[12]
  Activity: Active
[13]
  Activity: Active
[14]
  Activity: Active
[15]
  Activity: Active
[16]
  Activity: Active
[17]
  fold change (FC): 2
[18]
  Activity: Dose-dependent effect
[19]
  fold change (FC): 14
[20]
  inhibition: 68%
[21]
  inhibition at 16 µM: 100%
[22]
  Activity: Non-Toxic
[23]
  Activity: Non-Toxic
